Source: publication PMC4091967 (International Journal of Oncology, 2014)
Like-named read-outs stand apart in the source and are kept apart here.

What was measured:
[1] = system: PC-3 prostate cancer cells; assay: Trypan blue exclusion cell viability assay; assay type: cell-based, human; settings: for EC100: read-out: EC100 values in PC-3 cells, trypan blue exclusion, 72 h, mean ± SEM
Summary of the method: (§1)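 Seeding 24 h ahead was DU-145 at 6,000 cells/well in DMEM and PC-3 at 6,500 cells/well in RPMI-1640, both with 10% FBS and 1% penicillin/streptomycin. Compounds were added from DMSO stocks (0.2% final DMSO) for 72 h, in quadruplicate. Cells were trypsinized, washed in calcium-free PBS, resuspended in PBS and counted by automated trypan blue exclusion. EC50 came from ≥6 concentrations bracketing a preliminary estimate; 3 independent experiments.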

[2] = Trypan blue exclusion cell viability assay on normal cells, 72 h; assay type: cell-based, human; settings: human, HIFF (human infant foreskin fibroblasts)
Summary of the method: (§2)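 HIFF fibroblasts (infant foreskin, donor-consented) were kept in DMEM with 10% FBS and 1% penicillin/streptomycin at 37°C and 5% CO2, seeded at 6,000 cells/well 24 h ahead. Cells were treated for 72 h at 50 μM or at single lower concentrations (0.2% final DMSO), in quadruplicate. Cells were trypsinized, washed in calcium-free PBS, resuspended in PBS, and viability was scored by automated trypan blue exclusion.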

[3] = system: DU-145 prostate cancer cells; assay: Trypan blue exclusion cell viability assay; assay type: cell-based, human; settings: for EC100: read-out: EC100 values in DU-145 cells, trypan blue exclusion, 72 h, mean ± SEM
Summary of the method: as §1

[4] = system: DU-145 prostate cancer cells; assay: Alamar Blue cell viability assay; assay type: cell-based; settings: Homo sapiens, DU-145, read-out: EC50 value in Alamar Blue
Summary of the method: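 DU-145 cells were grown in DMEM with 10% FBS and 1% penicillin/streptomycin at 37°C and 5% CO2, then seeded at 6,000 cells/well 24 h before treatment. Compounds were added from DMSO stocks to 0.2% final DMSO for 72 h, in quadruplicate. After PBS wash, wells got Alamar Blue for 6 h; fluorescence ex 530/em 590 nm. EC50 fitted from ≥6 concentrations.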

[5] = system: DU-145 prostate cancer cells; assay: Crystal violet cell viability assay; assay type: cell-based, human; settings: crystal violet staining, even at non-cytotoxic concentrations
Summary of the method: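 DU-145 cells were seeded at 6,000 cells/well in DMEM/10% FBS 24 h ahead and exposed to compound for 72 h (0.2% final DMSO), in quadruplicate. Cells were fixed in 4% formaldehyde at 4°C for 30 min, washed with MeOH:AcOH 3:1, then 80% MeOH, and stained with 0.1% crystal violet for 1 h at room temperature. Stain was dissolved in 10% AcOH; A570 read against untreated control.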

[6] = system: HIFF (human infant foreskin fibroblasts) normal cells; assay: Trypan blue exclusion cell viability assay on normal cells, 72 h; assay type: cell-based; settings: 50 μM flavonol, mean ± SEM
Summary of the method: as §2

B12 cells = settings: 3 h incubation, ref 70 (Liu et al); cited from earlier work
[7] = Homo sapiens, PC-3, 72 h, read-out: EC50 values in PC-3 cells, trypan blue exclusion, 72 h, mean ± SEM
[8] = read-out: EC100 - EC50 values in PC-3 cells, difference between EC100 and EC50, mean ± SEM
[9] = Homo sapiens, DU-145, 72 h, read-out: EC50 values in DU-145 cells, trypan blue exclusion, 72 h, mean ± SEM
[10] = Homo sapiens, DU-145, read-out: EC100 - EC50 values in DU-145 cells, difference between EC100 and EC50, mean ± SEM
[11] = Homo sapiens, PC-3, read-out: EC100 - EC50 values in PC-3 cells, difference between EC100 and EC50, mean ± SEM
[12] = read-out: EC100 - EC50 values in DU-145 cells, difference between EC100 and EC50, mean ± SEM
[13] = read-out: EC50 values in DU-145 cells, trypan blue exclusion, 72 h, mean ± SEM

Row | EC50 [1, 7] | EC50 [1, 8] | EC50 [3, 9] | EC50 [3, 10] | EC50 [1, 11] | EC50 [3, 12] | EC50 [4] | EC50 [3, 13] | EC50 ([1]; read-out: EC50 values in PC-3 cells, trypan blue exclusion, 72 h, mean ± SEM) | Structure (SMILES) | viability at 72 h, 50 μM [2] | EC100 ([1]; Homo sapiens, PC-3, 72 h) | EC100 ([3]; Homo sapiens, DU-145, 72 h) | maximum achievable cell viability compared to the control [5] | % Viability of HIFF (50 μM) [6] | MTT reduced more than the control (B12 cells)
1 | 9.31 ± 0.58 µM | 8.55 ± 2.06 µM | 14.8 ± 0.71 µM | 5.62 ± 5.5 µM |  |  |  |  |  | O=C(c1ccccc1)c1cccc(-c2oc3cc(O)cc(O)c3c(=O)c2O)c1 [5a, 2-(3-Benzoylphenyl)-3,5,7-trihydroxy-4H-chromen-4-one] | 34.8 ± 0.2% |  |  |  |  | 
2 | 9.97 ± 0.36 µM |  | 16.6 ± 0.7 µM | 24.4 ± 1.1 µM | 12.3 ± 0.99 µM |  |  |  |  | O=C(c1ccccc1)c1ccc(-c2oc3cc(O)cc(O)c3c(=O)c2O)cc1 [5b, 2-(4-Benzoylphenyl)-3,5,7-trihydroxy-4H-chromen-4-one] | 32.3 ± 2.92% | 22.3 ± 0.91 µM | 41 ± 2.18 µM |  |  | 
3 | 10.5 ± 0.72 µM | 9 ± 1.06 µM | 14.5 ± 1.02 µM | 10.1 ± 0.84 µM |  |  |  |  |  | O=c1c(O)c(-c2cccc(I)c2)oc2cc(O)cc(O)c12 [5c, 3,5,7-Trihydroxy-2-(3-iodophenyl)-4H-chromen-4-one] | 46.8 ± 2.48% |  |  |  |  | 
4 | 4.13 ± 0.16 µM | 6.21 ± 0.59 µM | 7.51 ± 0.27 µM | 2.33 ± 2.05 µM |  |  |  |  |  | O=c1c(O)c(-c2ccc(I)cc2)oc2cc(O)cc(O)c12 [5d, 3,5,7-Trihydroxy-2-(4-iodophenyl)-4H-chromen-4-one] | 34.8 ± 0.99% |  |  |  |  | 
5 | 9.89 ± 1.24 µM |  | 14.3 ± 0.53 µM |  | 10.5 ± 3.29 µM | 9.45 ± 1.89 µM |  |  |  | Cc1ccc(-c2oc3cc(O)cc(O)c3c(=O)c2O)cc1 [5e, 3,5,7-Trihydroxy-2-(p-tolyl)-4H-chromen-4-one] | 37.5 ± 2.27% |  |  |  |  | 
6 | 17.1 ± 1.29 µM |  | 25.9 ± 0.59 µM |  | 26.8 ± 5.31 µM | 20.5 ± 0.46 µM |  |  |  | O=c1c(O)c(-c2ccccc2)oc2cc(O)cc(O)c12 [5f, Galangin, reference compound] | 48 ± 1.38% | 43.9 ± 4.14 µM | 46.4 ± 3.92 µM |  |  | 
7 | 6.35 ± 0.26 µM | 4.98 ± 1.54 µM | 6.33 ± 0.58 µM | 11.7 ± 1.11 µM |  |  |  |  |  | O=c1c(O)c(-c2cccc(-c3ccccc3)c2)oc2cc(O)cc(O)c12 [8c, 2-[(1,1′-Biphenyl)-3-yl]-3,5,7-trihydroxy-4H-chromen-4-one] | 34.6 ± 2.74% |  |  |  |  | 
8 | 5.4 ± 0.63 µM | 3.35 ± 0.93 µM | 5.57 ± 0.6 µM | 6.86 ± 0.18 µM |  |  |  |  |  | O=c1c(O)c(-c2ccc(-c3ccccc3)cc2)oc2cc(O)cc(O)c12 [8d, 2-[(1,1′-Biphenyl)-4-yl]-3,5,7-trihydroxy-4H-chromen-4-one] | 34.4 ± 3.67% |  |  |  |  | 
9 | 14.9 ± 0.78 µM |  | 19.8 µM |  | 19.3 ± 2.1 µM | 19.4 ± 2.02 µM | 30.1 µM | 19.8 ± 0.5 µM |  | COc1ccc(-c2oc3cc(O)cc(O)c3c(=O)c2O)cc1 [Kaempferide, reference compound] | 52.2 ± 1.17% | 34.2 ± 1.66 µM | 39.2 ± 0.87 µM | < 50% |  | 
10 | 33.3 ± 2.96 µM |  | 38.4 ± 1.94 µM |  | 24.3 ± 4.63 µM | 36 ± 2.02 µM |  |  |  | O=c1c(O)c(-c2ccc(O)cc2)oc2cc(O)cc(O)c12 [Kaempferol, reference compound] | 73.8 ± 1.38% | 57.6 ± 6.4 µM | 74.4 ± 0.83 µM |  |  | 
11 | 32.9 µM | 44.3 ± 4.29 µM | 39.1 µM |  |  | 46.3 ± 8.55 µM | 55.1 µM | 39.1 ± 2.87 µM | 32.9 ± 4.1 µM | O=c1c(O)c(-c2ccc(O)c(O)c2)oc2cc(O)cc(O)c12 [Quercetin, reference compound] | 84.5 ± 2.21% | 77.1 ± 3.4 µM | 85.4 ± 6.11 µM |  | least inhibitory | 
12 |  |  |  |  |  |  |  |  |  | O=c1c(-c2ccc(O)cc2)coc2cc(O)cc(O)c12 [genistein] |  |  |  |  |  | 60%
